Reference: ChEMBL document CHEMBL5247578, “Effective synthesis of benzimidazoles-imidazo[1,2-a]pyrazine conjugates: A comparative study of mono-and bis-benzimidazoles for antitumor activity” (Eur J Med Chem, 2019)

Assays:
SF-295 = assay: Growth inhibition against human SF-295 cells assessed as total growth inhibitory concentration incubated for 48 hrs by sulforhodamine B assay; type: functional
OVCAR-4 = assay: Growth inhibition against human OVCAR-4 cells incubated for 48 hrs by sulforhodamine B assay; type: functional
786-0 = assay: Growth inhibition against human 786-0 cells assessed as total growth inhibitory concentration incubated for 48 hrs by sulforhodamine B assay; type: functional
Albumin = Albumin (Bos taurus, UniProt P02769); assay: Binding affinity to bovine serum albumin assessed as fluorescence quenching by fluorescence spectroscopic method relative to control; conditions: cattle
Albumin, sequence (P02769 whole entry): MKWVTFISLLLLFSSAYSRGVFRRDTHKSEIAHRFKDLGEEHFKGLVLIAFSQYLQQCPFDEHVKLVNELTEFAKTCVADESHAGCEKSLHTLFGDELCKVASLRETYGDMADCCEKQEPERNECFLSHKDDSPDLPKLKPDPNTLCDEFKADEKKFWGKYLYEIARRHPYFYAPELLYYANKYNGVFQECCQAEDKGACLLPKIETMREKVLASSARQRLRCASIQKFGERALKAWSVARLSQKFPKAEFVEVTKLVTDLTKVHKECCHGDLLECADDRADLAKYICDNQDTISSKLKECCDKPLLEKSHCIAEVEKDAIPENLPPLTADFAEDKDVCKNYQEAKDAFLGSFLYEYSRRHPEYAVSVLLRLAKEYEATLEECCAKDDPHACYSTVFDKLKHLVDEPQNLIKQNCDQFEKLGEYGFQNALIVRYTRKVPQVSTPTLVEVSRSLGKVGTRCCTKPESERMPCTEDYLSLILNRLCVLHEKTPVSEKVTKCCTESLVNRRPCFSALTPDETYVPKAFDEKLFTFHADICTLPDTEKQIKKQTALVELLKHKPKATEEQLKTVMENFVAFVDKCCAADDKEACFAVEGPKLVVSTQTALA

NCI/ADR-RES = assay: Growth inhibition against human NCI/ADR-RES cells assessed as total growth inhibitory concentration incubated for 48 hrs by sulforhodamine B assay; type: functional
NCI-H522 = assay: Antiproliferative activity against human NCI-H522 cells assessed as cell growth at 0.0001 M incubated for 48 hrs by SRB assay relative to control; type: functional; conditions: read-out: Activity
OVCAR-5 = assay: Growth inhibition against human OVCAR-5 cells incubated for 48 hrs by sulforhodamine B assay; type: functional
Calf thymus DNA [1] = assay: Binding affinity to calf thymus DNA assessed as fluorescence quenching intensity at 5 uM at temperature of 318 K by fluorescence spectroscopic method relative to control; type: nucleic-acid assay; conditions: Bos taurus
Calf thymus DNA [2] = assay: Binding affinity to calf thymus DNA assessed as quenching constant at temperature of 308 K by fluorescence spectroscopic method; type: nucleic-acid assay; conditions: Bos taurus
MDA-MB-435 = assay: Growth inhibition against human MDA-MB-435 cells assessed as total growth inhibitory concentration incubated for 48 hrs by sulforhodamine B assay; type: functional
K562 [3] = assay: Antiproliferative activity against human K562 cells assessed as cell growth at 0.00000001 M incubated for 48 hrs by SRB assay relative to control; type: functional; conditions: dose 10 nM, read-out: Activity
NCI-H226 = assay: Growth inhibition against human NCI-H226 cells assessed as total growth inhibitory concentration incubated for 48 hrs by sulforhodamine B assay; type: functional
SK-MEL-28 = assay: Growth inhibition against human SK-MEL-28 cells assessed as total growth inhibitory concentration incubated for 48 hrs by sulforhodamine B assay; type: functional
SK-MEL-5 = assay: Antiproliferative activity against human SK-MEL-5 cells assessed as cell growth inhibition by measuring lethal concentration incubated for 48 hrs by sulforhodamine B assay; type: functional; conditions: read-out: LC50 (the source's name)
Calf thymus DNA [4] = assay: Binding affinity to calf thymus DNA assessed as gibbs free energy change at temperature of 318 K by Van't Hoff plot analysis; type: nucleic-acid assay; conditions: Bos taurus
HCT-15 = assay: Growth inhibition against human HCT-15 cells assessed as total growth inhibitory concentration incubated for 48 hrs by sulforhodamine B assay; type: functional
Calf thymus DNA [5] = assay: Binding affinity to calf thymus DNA assessed as gibbs free energy change at temperature of 298 K by Van't Hoff plot analysis; type: nucleic-acid assay; conditions: Bos taurus
Calf thymus DNA [6] = assay: Binding affinity to calf thymus DNA assessed as DNA intercalation by measuring Stem-Volmer quenching constant at temperature of 308 K by fluorescence spectroscopic method; type: nucleic-acid assay; conditions: Bos taurus
K562 [7] = assay: Antiproliferative activity against human K562 cells assessed as cell growth at 0.00001 M incubated for 48 hrs by SRB assay relative to control; type: functional; conditions: read-out: Activity
RXF 393 = assay: Antiproliferative activity against human RXF 393 cells assessed as cell growth inhibition by measuring lethal concentration incubated for 48 hrs by sulforhodamine B assay; type: functional; conditions: read-out: LC50 (the source's name)
HOP-62 = assay: Growth inhibition against human HOP-62 cells assessed as total growth inhibitory concentration incubated for 48 hrs by sulforhodamine B assay; type: functional
SF-539 = assay: Antiproliferative activity against human SF-539 cells assessed as cell growth inhibition by measuring lethal concentration incubated for 48 hrs by sulforhodamine B assay; type: functional; conditions: read-out: LC50 (the source's name)
UO-31 = assay: Antiproliferative activity against human UO-31 cells assessed as cell growth at 0.0001 M incubated for 48 hrs by SRB assay relative to control; type: functional; conditions: read-out: Activity
M14 = assay: Growth inhibition against human M14 cells assessed as total growth inhibitory concentration incubated for 48 hrs by sulforhodamine B assay; type: functional
K562 [8] = assay: Antiproliferative activity against human K562 cells assessed as cell growth at 0.0000001 M incubated for 48 hrs by SRB assay relative to control; type: functional; conditions: dose 100 nM, read-out: Activity
SNB-75 = assay: Antiproliferative activity against human SNB-75 cells assessed as cell growth inhibition by measuring lethal concentration incubated for 48 hrs by sulforhodamine B assay; type: functional; conditions: read-out: LC50 (the source's name)
How it was run: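 NCI-60 five-dose screen (10^-4 to 10^-8 M, 10-fold dilutions; DMSO stocks). Cells in RPMI 1640 with 5% FBS and 2 mM L-glutamine, preincubated 24 h, then exposed 48 h at 37 °C, 5% CO2. Fixed with cold TCA, stained with 0.4% SRB, absorbance read at 515 nm. Time-zero plates used as reference. LC50 taken from [(Ti-Tz)/Tz]×100 […].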

Malme-3M = assay: Growth inhibition against human Malme-3M cells assessed as total growth inhibitory concentration incubated for 48 hrs by sulforhodamine B assay; type: functional
K562 [9] = assay: Antiproliferative activity against human K562 cells assessed as cell growth inhibition by measuring lethal concentration incubated for 48 hrs by sulforhodamine B assay; type: functional; conditions: read-out: LC50 (the source's name)
SW-620 = assay: Antiproliferative activity against human SW620 cells assessed as cell growth at 0.00001 M incubated for 48 hrs by SRB assay relative to control; type: functional; conditions: read-out: Activity
T47D = assay: Growth inhibition against human T47D cells assessed as total growth inhibitory concentration incubated for 48 hrs by sulforhodamine B assay; type: functional
UACC-62 = assay: Growth inhibition against human UACC-62 cells assessed as total growth inhibitory concentration incubated for 48 hrs by sulforhodamine B assay; type: functional
LOX IMVI = assay: Growth inhibition against human LOX IMVI cells assessed as total growth inhibitory concentration incubated for 48 hrs by sulforhodamine B assay; type: functional
K562 [10] = assay: Antiproliferative activity against human K562 cells assessed as cell growth at 0.000001 M incubated for 48 hrs by SRB assay relative to control; type: functional; conditions: read-out: Activity
U-251 = assay: Growth inhibition against human U-251 cells assessed as total growth inhibitory concentration incubated for 48 hrs by sulforhodamine B assay; type: functional
Calf thymus DNA [11] = assay: Binding affinity to calf thymus DNA assessed as binding constant at temperature of 308 K by Stern-Volmer quenching plot based fluorescence spectroscopic method; type: nucleic-acid assay; conditions: Bos taurus
SN12C = assay: Antiproliferative activity against human SN12C cells assessed as cell growth at 0.0001 M incubated for 48 hrs by SRB assay relative to control; type: functional; conditions: read-out: Activity
EKVX = assay: Growth inhibition against human EKVX cells assessed as total growth inhibitory concentration incubated for 48 hrs by sulforhodamine B assay; type: functional
Calf thymus DNA [12] = assay: Binding affinity to calf thymus DNA assessed as change in entropy at temperature of 298 K by Van't Hoff plot analysis; type: nucleic-acid assay; conditions: Bos taurus
Calf thymus DNA [13] = assay: Binding affinity to calf thymus DNA assessed as gibbs free energy change at temperature of 308 K by Van't Hoff plot analysis; type: nucleic-acid assay; conditions: Bos taurus
Calf thymus DNA [14] = assay: Binding affinity to calf thymus DNA assessed as change in enthalpy at temperature of 298 K by Van't Hoff plot analysis; type: nucleic-acid assay; conditions: Bos taurus
Calf thymus DNA [15] = assay: Binding affinity to calf thymus DNA assessed as binding constant at temperature of 318 K by Stern-Volmer quenching plot based fluorescence spectroscopic method; type: nucleic-acid assay; conditions: Bos taurus

c1ccc(Cn2cnc3ccc(-c4nc(-c5ccc6c(c5)ncn6C5CCCCC5)cn5ccnc45)cc32)cc1 was tested, and the TGI (SF-295) was 2.98 µM, the GI50 (OVCAR-4) was 3.06 µM and the TGI (786-0) was > 100 µM. The Activity (Albumin) was 75%, the TGI (NCI/ADR-RES) was 5.43 µM and the growth at 100 µM (NCI-H522) was -42%. For the same compound, the GI50 (OVCAR-5) was 2.64 µM.
In the case of COc1ccc(-c2cn3ccnc3c(-c3ccc4ncn(C5CCCCC5)c4c3)n2)cc1, the Activity (Calf thymus DNA [1]) is reported as 60%, the Kq (Calf thymus DNA [2]) is reported as 1.68 10^12/M/s and the TGI (MDA-MB-435) is reported as > 100 µM. For the same compound, the growth at 0.01 µM (K562 [3]) was 105%, the TGI (NCI-H226) was > 100 µM and the TGI (SK-MEL-28) was > 100 µM. The CC50 (SK-MEL-5) was > 100 µM, the deltaG (Calf thymus DNA [4]) was -3.79 kcal/mol and the TGI (HCT-15) was > 100 µM. For the same compound, the deltaG (Calf thymus DNA [5]) was -7.91 kcal/mol, the KSV (Calf thymus DNA [6]) was 1.68 10^4/M and the growth at 10 µM (K562 [7]) was 8%. For the same compound, the CC50 (RXF 393) was > 100 µM, the TGI (HOP-62) was > 100 µM and the CC50 (SF-539) was > 100 µM. The growth at 100 µM (UO-31) was 26%, the TGI (M14) was > 100 µM and the growth at 0.1 µM (K562 [8]) was 92%. The CC50 (SNB-75) was > 100 µM, the TGI (Malme-3M) was > 100 µM and the CC50 (K562 [9]) was > 100 µM. For the same compound, the growth at 10 µM (SW-620) was 29%, the TGI (T47D) was 4.5 µM and the TGI (UACC-62) was > 100 µM. The TGI (LOX IMVI) was > 100 µM, the growth at 1 µM (K562 [10]) was 25% and the TGI (U-251) was > 100 µM. For the same compound, the Kb (Calf thymus DNA [11]) was 4.57 10^4/M, the growth at 100 µM (SN12C) was 31% and the TGI (EKVX) was > 100 µM. It also gave a deltaS (Calf thymus DNA [12]) of -206 cal/mol/K, a deltaG (Calf thymus DNA [13]) of -5.85 kcal/mol and a deltaH (Calf thymus DNA [14]) of -69.3 kcal/mol. The Kb (Calf thymus DNA [15]) was 0.02 10^4/M.
